Calls of active or inactive are those of the source. The calls are words filed in the database; no cut-off is given here.
Experiments:
[1] = molecular target: T1, Glutamate NMDA receptor; Grin1/Grin2b (Rattus norvegicus) (UniProt P35439+Q00960); test: Potentiation of rat recombinant GluN1/GluN2B expressed in Xenopus laevis oocytes assessed as increase in glutamate/glycine-induced current response at 30 uM by two-electrode voltage clamp technique relative to control; assay type: cell-based
Procedure, shortened: (§1)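 Two-electrode voltage clamp at −40 mV on Xenopus oocytes coexpressing GluN1 with GluN2A, 2B, 2C or 2D. […] Compounds came from 20 mM DMSO stocks, with 0.05–0.5% final DMSO. Some GluN2A oocytes were injected with K-BAPTA to limit current run-up. Recording solution was pH 7.4, 23 °C.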

[2] = molecular target: T2, Glutamate NMDA receptor; Grin1/Grin2c (Rattus norvegicus) (UniProt P35439+Q00961); test: Potentiation of rat recombinant GluN1/GluN2C expressed in Xenopus laevis oocytes assessed as increase in glutamate/glycine-induced current response at 30 uM by two-electrode voltage clamp technique relative to control; assay type: cell-based; procedure, shortened: as §1
[3] = molecular target: T3, Glutamate NMDA receptor; Grin1/Grin2a (Rattus norvegicus) (UniProt P35439+Q00959); test: Potentiation of rat recombinant GluN1/GluN2A expressed in Xenopus laevis oocytes assessed as increase in glutamate/glycine-induced current response at 30 uM by two-electrode voltage clamp technique relative to control; assay type: cell-based; procedure, shortened: as §1
[4] = molecular target: Glutamate NMDA receptor; Grin1/Grin2c (Rattus norvegicus, UniProt P35439+Q00961); test: Potentiation of rat recombinant GluN1/GluN2C expressed in Xenopus laevis oocytes assessed as increase in glutamate/glycine-induced current response by two-electrode voltage clamp technique relative to control; assay type: cell-based
[5] = molecular target: T4, Ionotropic glutamate receptor NMDA 1/2D (Rattus norvegicus) (UniProt P35439+Q62645); test: Potentiation of rat recombinant GluN1/GluN2D expressed in Xenopus laevis oocytes assessed as increase in glutamate/glycine-induced current response at 30 uM by two-electrode voltage clamp technique relative to control; assay type: cell-based; procedure, shortened: as §1
[6] = molecular target: T2, Glutamate NMDA receptor; Grin1/Grin2c (Rattus norvegicus); test: Potentiation of rat recombinant GluN1/GluN2C expressed in Xenopus laevis oocytes assessed as glutamate-induced current response at 68 uM by two-electrode voltage clamp technique; assay type: cell-based
Homo sapiens [7] = species: Homo sapiens; test: Potentiation of recombinant GABA receptor (unknown origin)
[8] = molecular target: T2, Glutamate NMDA receptor; Grin1/Grin2c (Rattus norvegicus); test: Potentiation of rat recombinant GluN1/GluN2C expressed in Xenopus laevis oocytes assessed as glycine-induced current response at 68 uM by two-electrode voltage clamp technique; assay type: cell-based
[9] = molecular target: Glutamate receptor 1 (Rattus norvegicus) (UniProt P19490); test: Potentiation of recombinant homomeric GluA1 AMPA receptor (rat) at 30 uM relative to control
[10] = molecular target: T2, Glutamate NMDA receptor; Grin1/Grin2c (Rattus norvegicus); test: Potentiation of rat recombinant GluN1/GluN2C expressed in Xenopus laevis oocytes assessed as glutamte/glycine-induced current response at 20 uM at 30 mV; assay type: cell-based
Homo sapiens [11] = species: Homo sapiens; test: Potentiation of recombinant purinergic receptor (unknown origin)
[12] = molecular target: T2, Glutamate NMDA receptor; Grin1/Grin2c (Rattus norvegicus); test: Agonist activity at rat recombinant GluN1/GluN2C expressed in Xenopus laevis oocytes by two-electrode voltage clamp technique relative to control; assay type: cell-based
Homo sapiens [13] = species: Homo sapiens; test: Potentiation of recombinant serotonin receptor (unknown origin)
Homo sapiens [14] = species: Homo sapiens; test: Potentiation of recombinant nicotinic receptor (unknown origin)
[15] = molecular target: T2, Glutamate NMDA receptor; Grin1/Grin2c (Rattus norvegicus); test: Potentiation of rat recombinant GluN1/GluN2C expressed in Xenopus laevis oocytes assessed as increase in glutamate/glycine-induced current response at 100 uM by two-electrode voltage clamp technique relative to control; assay type: cell-based; procedure, shortened: as §1
[16] = molecular target: T2, Glutamate NMDA receptor; Grin1/Grin2c (Rattus norvegicus); test: Effect on rat recombinant GluN1/GluN2C expressed in Xenopus laevis oocytes assessed as reversal potential of glycine/glutamate-induced current response (reference value: -5.1 +/- 0.8 mV); assay type: cell-based
Procedure, shortened: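 Reversal potential of GluN1/GluN2C currents in cRNA-injected Xenopus oocytes by two-electrode voltage clamp. […] Recording solution was Ba²⁺-containing HEPES saline, pH 7.4, 23 °C.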

[17] = molecular target: T2, Glutamate NMDA receptor; Grin1/Grin2c (Rattus norvegicus); test: Potentiation of rat recombinant GluN1/GluN2C expressed in Xenopus laevis oocytes assessed as glutamte/glycine-induced current response at 20 uM at -40 mV; assay type: cell-based
[18] = molecular target: Glutamate receptor ionotropic, kainate 2 (Rattus norvegicus) (UniProt P42260); test: Potentiation of recombinant homomeric GluK2 receptor (rat) at 120 uM relative to control
Homo sapiens [19] = species: Homo sapiens; test: Potentiation of recombinant glycine receptor (unknown origin)
Homo sapiens [20] = species: Homo sapiens; test: Potentiation of recombinant kainate receptor (unknown origin)
[21] = molecular target: T3, Glutamate NMDA receptor; Grin1/Grin2a (Rattus norvegicus); test: Activity at rat recombinant GluN1/GluN2A expressed in Xenopus laevis oocytes assessed as current response at 100 uM relative to control
[22] = molecular target: T1, Glutamate NMDA receptor; Grin1/Grin2b (Rattus norvegicus); test: Activity at rat recombinant GluN1/GluN2B expressed in Xenopus laevis oocytes assessed as current response at 100 uM relative to control
[23] = molecular target: T4, Ionotropic glutamate receptor NMDA 1/2D (Rattus norvegicus); test: Activity at rat recombinant GluN1/GluN2D expressed in Xenopus laevis oocytes assessed as current response at 100 uM relative to control
[24] = molecular target: Ionotropic glutamate receptor NMDA 1/2D (Rattus norvegicus, UniProt P35439+Q62645); test: Inhibition of rat recombinant GluN1/GluN2D expressed in Xenopus laevis oocytes assessed as reduction in current response; assay type: cell-based
[25] = molecular target: Glutamate NMDA receptor; Grin1/Grin2a (Rattus norvegicus, UniProt P35439+Q00959); test: Inhibition of rat recombinant GluN1/GluN2A expressed in Xenopus laevis oocytes assessed as reduction in current response; assay type: cell-based
[26] = molecular target: Glutamate NMDA receptor; Grin1/Grin2b (Rattus norvegicus, UniProt P35439+Q00960); test: Inhibition of rat recombinant GluN1/GluN2B expressed in Xenopus laevis oocytes assessed as reduction in current response; assay type: cell-based

Chain of Glutamate receptor ionotropic, kainate 2 (Rattus norvegicus) (P42260 whole entry, looked up): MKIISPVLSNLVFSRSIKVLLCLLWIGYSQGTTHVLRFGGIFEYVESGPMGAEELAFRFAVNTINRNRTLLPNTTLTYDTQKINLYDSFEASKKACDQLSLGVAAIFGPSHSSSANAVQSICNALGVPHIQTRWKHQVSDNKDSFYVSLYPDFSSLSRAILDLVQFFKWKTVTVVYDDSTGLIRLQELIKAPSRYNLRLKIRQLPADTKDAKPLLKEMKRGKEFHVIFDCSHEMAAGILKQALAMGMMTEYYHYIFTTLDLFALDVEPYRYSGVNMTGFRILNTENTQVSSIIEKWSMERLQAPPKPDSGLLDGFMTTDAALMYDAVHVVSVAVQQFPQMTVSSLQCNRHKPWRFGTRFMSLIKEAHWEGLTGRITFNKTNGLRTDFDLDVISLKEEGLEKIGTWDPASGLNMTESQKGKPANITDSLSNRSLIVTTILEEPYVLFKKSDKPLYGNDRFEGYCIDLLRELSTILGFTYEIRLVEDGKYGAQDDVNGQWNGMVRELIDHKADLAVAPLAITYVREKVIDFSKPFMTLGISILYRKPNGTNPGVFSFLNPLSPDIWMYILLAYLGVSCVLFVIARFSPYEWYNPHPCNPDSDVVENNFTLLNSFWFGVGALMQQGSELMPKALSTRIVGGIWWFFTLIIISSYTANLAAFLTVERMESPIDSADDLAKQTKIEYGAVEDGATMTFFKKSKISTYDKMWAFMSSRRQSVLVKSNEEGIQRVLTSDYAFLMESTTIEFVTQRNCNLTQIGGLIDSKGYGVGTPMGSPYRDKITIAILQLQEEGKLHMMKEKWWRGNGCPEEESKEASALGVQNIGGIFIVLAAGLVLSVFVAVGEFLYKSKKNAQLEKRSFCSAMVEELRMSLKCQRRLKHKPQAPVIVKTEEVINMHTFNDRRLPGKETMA
Chain of Glutamate receptor 1 (Rattus norvegicus) (P19490 whole entry, looked up): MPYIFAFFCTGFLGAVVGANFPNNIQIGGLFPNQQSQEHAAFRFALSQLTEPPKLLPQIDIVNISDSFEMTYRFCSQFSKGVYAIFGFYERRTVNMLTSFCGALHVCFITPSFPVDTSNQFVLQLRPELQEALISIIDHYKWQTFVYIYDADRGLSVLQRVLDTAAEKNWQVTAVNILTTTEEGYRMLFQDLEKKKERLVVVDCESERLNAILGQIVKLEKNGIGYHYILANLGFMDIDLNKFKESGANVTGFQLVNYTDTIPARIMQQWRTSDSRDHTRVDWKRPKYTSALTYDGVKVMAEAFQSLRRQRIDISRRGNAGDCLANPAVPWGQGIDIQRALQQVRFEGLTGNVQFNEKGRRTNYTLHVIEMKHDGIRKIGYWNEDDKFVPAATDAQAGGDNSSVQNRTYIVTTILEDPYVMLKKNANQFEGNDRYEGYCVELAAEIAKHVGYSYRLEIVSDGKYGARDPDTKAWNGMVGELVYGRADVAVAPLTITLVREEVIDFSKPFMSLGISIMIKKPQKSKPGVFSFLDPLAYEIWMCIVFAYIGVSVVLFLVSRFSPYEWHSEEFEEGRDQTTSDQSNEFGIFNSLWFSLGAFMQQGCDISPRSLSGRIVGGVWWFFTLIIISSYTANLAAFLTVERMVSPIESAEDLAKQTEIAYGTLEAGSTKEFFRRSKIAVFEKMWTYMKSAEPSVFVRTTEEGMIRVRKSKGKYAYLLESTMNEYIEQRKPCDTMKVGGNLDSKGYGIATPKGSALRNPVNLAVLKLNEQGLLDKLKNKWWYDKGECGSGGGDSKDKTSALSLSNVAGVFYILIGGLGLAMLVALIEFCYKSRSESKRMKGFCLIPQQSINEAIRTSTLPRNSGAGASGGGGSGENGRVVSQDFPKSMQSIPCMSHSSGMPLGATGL

CCOC(=O)c1ccc(C2C(C(C)=O)=C(O)C(=O)N2CCc2c(C)[nH]c3ccccc23)cc1 (stereo not drawn)
Activity [1]: 99% | Activity [2]: 220% | max activation [2]: 265% | Activity [3]: 108% | EC50 [4]: 13 µM | Activity [5]: 85%

COC(=O)c1ccc(C2C(C(C)=O)=C(O)C(=O)N2CCc2c[nH]c3c(C)cccc23)cc1 (stereo not drawn)
Activity [1]: 81% | Activity [2]: 121% | max activation [2]: 139% | Activity [3]: 98% | EC50 [4]: 25 µM | Activity [5]: 92%

COC(=O)c1ccc(C2C(C(=O)c3cccnc3)=C(O)C(=O)N2CCc2c[nH]c3cc(F)ccc23)cc1 (stereo not drawn)
Activity [1]: 64% | Activity [2]: 163% | max activation [2]: 167% | Activity [3]: 94% | EC50 [4]: 13 µM | Activity [5]: 82%

COC(=O)c1ccc(C2C(C(=O)c3cccnc3)=C(O)C(=O)N2CCc2c[nH]c3ccccc23)cc1 (stereo not drawn)
Activity [1]: 76% | Activity [2]: 180% | max activation [2]: 201% | Activity [3]: 97% | EC50 [4]: 12 µM | Activity [5]: 78%

COC(=O)c1ccc(C2C(C(=O)C(C)(C)C)=C(O)C(=O)N2CCc2c[nH]c3ccccc23)cc1 (stereo not drawn)
Activity [1]: 93% | Activity [2]: 129% | max activation [2]: 187% | Activity [3]: 87% | EC50 [4]: 52 µM | Activity [5]: 79%

COC(=O)c1ccc(C2C(C(=O)c3cccnc3)=C(O)C(=O)N2CCc2c[nH]c3cc(C)ccc23)cc1 (stereo not drawn)
Activity [1]: 82% | Activity [2]: 219% | max activation [2]: 218% | Activity [3]: 103% | EC50 [4]: 4.3 µM | Activity [5]: 86%

COC(=O)c1ccc(C2C(C(=O)c3cccnc3)=C(O)C(=O)N2CCc2c[nH]c3cc(Cl)ccc23)cc1 (stereo not drawn)
Activity [1]: 66% | Activity [2]: 170% | max activation [2]: 204% | Activity [3]: 93% | EC50 [4]: 8.5 µM | Activity [5]: 86%

COC(=O)c1ccc(C2C(C(C)=O)=C(O)C(=O)N2CCc2c[nH]c3ccccc23)cc1O (stereo not drawn)
Activity [1]: 79% | Activity [2]: 123% | max activation [2]: 151% | Activity [3]: 81% | EC50 [4]: 29 µM | Activity [5]: 90%

COC(=O)c1ccc(C2C(C(C)=O)=C(O)C(=O)N2CCc2c[nH]c3ccccc23)cc1 (stereo not drawn)
Activity [6]: inactive | Activity (Homo sapiens [7]): inactive | Activity [8]: inactive | Activity [9]: 97% | Activity [10]: 180% | Activity (Homo sapiens [11]): inactive | Activity [12]: inactive | Activity (Homo sapiens [13]): inactive | Activity (Homo sapiens [14]): inactive | Activity [2]: 196% | max activation [2]: 275% | max activation [15]: 238% | Activity [16]: -5 mV | Activity [17]: 202% | Activity [18]: 95% | Activity (Homo sapiens [19]): inactive | Activity (Homo sapiens [20]): inactive

CCOC(=O)c1ccc(C2C(C(=O)c3cccnc3)=C(O)C(=O)N2CCc2c[nH]c3ccccc23)cc1 (stereo not drawn)
Activity [1]: 71% | Activity [2]: 201% | max activation [2]: 207% | Activity [3]: 97% | EC50 [4]: 8.2 µM | Activity [5]: 83%

COC(=O)c1ccc(C2C(C(=O)c3cccc(O)c3)=C(O)C(=O)N2CCc2c[nH]c3ccccc23)cc1 (stereo not drawn)
Activity [1]: 65% | residual activity [21]: 76% | residual activity [22]: 42% | residual activity [23]: 48% | Activity [2]: 169% | max activation [2]: 176% | Activity [3]: 89% | EC50 [4]: 7 µM | Activity [5]: 69%

C=CC(=O)OC1=C(C(C)=O)C(c2ccc(C(=O)OC)cc2)N(CCc2c(C)[nH]c3ccccc23)C1=O (stereo not drawn)
Activity [1]: 104% | Activity [2]: 125% | max activation [2]: 208% | Activity [3]: 106% | EC50 [4]: 105 µM | Activity [5]: 100%

COC(=O)c1ccc(C2C(C(=O)c3cccc(C)c3)=C(O)C(=O)N2CCc2c[nH]c3ccccc23)cc1 (stereo not drawn)
Activity [1]: 90% | Activity [2]: 122% | max activation [2]: 131% | Activity [3]: 97% | EC50 [4]: 16 µM | Activity [5]: 84%

COC(=O)c1ccc(C2C(C(C)=O)=C(O)C(=O)N2CCc2c[nH]c3ccccc23)c(O)c1 (stereo not drawn)
Activity [1]: 86% | Activity [2]: 173% | max activation [2]: 202% | Activity [3]: 107% | EC50 [4]: 15 µM | Activity [5]: 88%

COC(=O)c1ccc(C2C(C(=O)C(C)C)=C(O)C(=O)N2CCc2c[nH]c3ccccc23)cc1 (stereo not drawn)
Activity [1]: 87% | max activation [15]: 119% | Activity [3]: 95% | EC50 [4]: 61 µM | Activity [5]: 89%

COC(=O)c1ccc(C2C(C(C)=O)=C(O)C(=O)N2CCc2c[nH]c3ccccc23)c(Cl)c1 (stereo not drawn)
Activity [1]: 87% | Activity [2]: 139% | max activation [2]: 191% | Activity [3]: 103% | EC50 [4]: 36 µM | Activity [5]: 90%

COC(=O)c1ccc(C2C(C(=O)c3cccnc3)=C(O)C(=O)N2CCc2c[nH]c3cc(OC)ccc23)cc1 (stereo not drawn)
Activity [1]: 98% | Activity [2]: 194% | max activation [2]: 204% | Activity [3]: 84% | EC50 [4]: 8 µM | Activity [5]: 85%

CCOC(=O)c1ccc(C2C(C(C)=O)=C(O)C(=O)N2CCc2c[nH]c3ccccc23)c(O)c1 (stereo not drawn)
Activity [1]: 100% | Activity [2]: 145% | max activation [2]: 194% | Activity [3]: 110% | EC50 [4]: 40 µM | Activity [5]: 88%

COC(=O)c1ccc(C2C(C(=O)c3ccncc3)=C(O)C(=O)N2CCc2c[nH]c3ccccc23)cc1 (stereo not drawn)
Activity [1]: 87% | Activity [2]: 186% | max activation [2]: 196% | Activity [3]: 92% | EC50 [4]: 8.9 µM | Activity [5]: 84%

COC(=O)c1ccc(C2C(C(=O)c3cccnc3)=C(O)C(=O)N2CCc2c[nH]c3c(F)cccc23)cc1 (stereo not drawn)
Activity [1]: 84% | Activity [2]: 161% | max activation [2]: 191% | Activity [3]: 105% | EC50 [4]: 18 µM | Activity [5]: 86%

COC(=O)c1ccc(C2C(C(=O)c3cccnc3)=C(O)C(=O)N2CCc2c(C)[nH]c3ccccc23)cc1 (stereo not drawn)
Activity [1]: 77% | Activity [2]: 174% | max activation [2]: 204% | Activity [3]: 82% | EC50 [4]: 13 µM | Activity [5]: 82%

COC(=O)c1ccc(C2C(C(C)=O)=C(O)C(=O)N2CCc2c[nH]c3ccccc23)c(OC)c1 (stereo not drawn)
Activity [1]: 83% | Activity [2]: 132% | max activation [2]: 183% | Activity [3]: 102% | EC50 [4]: 46 µM | Activity [5]: 100%

CCOC(=O)c1ccc(C2C(C(=O)c3ccncc3)=C(O)C(=O)N2CCc2c[nH]c3ccccc23)cc1 (stereo not drawn)
Activity [1]: 91% | Activity [2]: 223% | max activation [2]: 245% | Activity [3]: 109% | EC50 [4]: 9.7 µM | Activity [5]: 86%

COC(=O)c1ccc(C2C(C(=O)c3ccncc3)=C(O)C(=O)N2CCc2cccc3ccccc23)cc1 (stereo not drawn)
Activity [1]: 20% | IC50 [24]: 5.7 µM | IC50 [25]: 18 µM | IC50 [26]: 7.2 µM | Activity [2]: 34% | Activity [3]: 44% | Activity [5]: 18%
